According to ChEMBL document CHEMBL1141591, “Lipophilic modifications to dinucleoside polyphosphates and nucleotides that confer antagonist properties at the platelet P2Y12 receptor” (J Med Chem, 2008):
pEC50: −log10 of the molar value. Activity calls are given as the source filed them. No cut-off for these calls is given here.

Experiments:
P2Y purinoceptor 2 [1] = biological target: T1, P2Y purinoceptor 2 (Homo sapiens, UniProt P41231); test: Agonist activity at P2Y2 receptor expressed in human 1321 cells by calcium mobilization assay; type: functional, cell-based
T1 sequence (P41231 whole entry): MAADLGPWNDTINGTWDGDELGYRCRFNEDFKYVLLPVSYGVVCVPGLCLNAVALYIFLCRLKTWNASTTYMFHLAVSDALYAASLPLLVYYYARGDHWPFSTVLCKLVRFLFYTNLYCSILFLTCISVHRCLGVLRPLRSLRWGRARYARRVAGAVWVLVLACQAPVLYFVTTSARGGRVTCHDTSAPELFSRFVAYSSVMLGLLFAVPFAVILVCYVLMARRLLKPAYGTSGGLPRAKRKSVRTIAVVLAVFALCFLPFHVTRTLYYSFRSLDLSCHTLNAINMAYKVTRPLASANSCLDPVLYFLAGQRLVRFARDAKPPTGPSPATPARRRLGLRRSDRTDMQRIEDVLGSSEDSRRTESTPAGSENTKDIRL

P2Y purinoceptor 6 = P2Y purinoceptor 6 (Homo sapiens, UniProt Q15077); test: Agonist activity at P2Y6 receptor expressed in human 1321 cells at 100 uM by calcium mobilization assay; type: functional, cell-based
Sequence of P2Y purinoceptor 6 (Q15077 whole entry): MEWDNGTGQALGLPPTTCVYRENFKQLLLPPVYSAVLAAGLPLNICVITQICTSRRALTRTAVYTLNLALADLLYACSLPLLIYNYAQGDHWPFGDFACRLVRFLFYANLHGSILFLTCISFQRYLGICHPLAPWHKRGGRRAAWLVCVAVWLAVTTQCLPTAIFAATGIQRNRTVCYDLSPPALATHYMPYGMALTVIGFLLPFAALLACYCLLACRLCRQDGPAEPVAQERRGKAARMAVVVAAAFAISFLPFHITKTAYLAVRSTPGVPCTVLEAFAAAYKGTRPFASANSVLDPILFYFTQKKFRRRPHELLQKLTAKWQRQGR
Summary of the method: (§1)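 1321N1 human astrocytoma cells expressing the recombinant receptor were loaded with Fluo-3 AM (2.5 µM final) for 60 min at 25 °C. Assay buffer: KCl 10, NaCl 118, CaCl2 2.5, MgCl2 1, HEPES 20, glucose 10 mM, pH 7.4. Cells were washed and then stimulated with compound. Intracellular calcium was read as the change in fluorescence (FLIPR). Values are EC50 in µM. SR means 5–20% of maximal response at the top concentration, usually 100 µM. NR means no response.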

P2Y purinoceptor 1 = P2Y purinoceptor 1 (Homo sapiens, UniProt P47900); test: Agonist activity at human recombinant P2Y1 receptor expressed in human 1321 cells at 100 uM by calcium mobilization assay; type: functional, cell-based; summary of the method: as §1
Sequence of P2Y purinoceptor 1 (P47900 whole entry): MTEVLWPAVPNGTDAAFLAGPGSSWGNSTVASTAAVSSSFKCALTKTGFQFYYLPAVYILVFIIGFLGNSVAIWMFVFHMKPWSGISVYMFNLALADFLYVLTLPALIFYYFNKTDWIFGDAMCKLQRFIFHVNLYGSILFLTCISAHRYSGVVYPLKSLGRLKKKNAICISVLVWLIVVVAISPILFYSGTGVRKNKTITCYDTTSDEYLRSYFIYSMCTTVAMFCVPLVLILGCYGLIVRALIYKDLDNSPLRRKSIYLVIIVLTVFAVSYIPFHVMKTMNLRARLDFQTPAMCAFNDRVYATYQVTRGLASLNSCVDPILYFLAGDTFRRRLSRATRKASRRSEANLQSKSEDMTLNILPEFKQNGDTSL

P2Y purinoceptor 2 [2] = biological target: T1, P2Y purinoceptor 2; test: Agonist activity at P2Y2 receptor expressed in human 1321 cells at 100 uM by calcium mobilization assay; type: functional, cell-based; summary of the method: as §1
[3] = biological target: P2Y purinoceptor 12 (Homo sapiens) (UniProt Q9H244); test: Antagonist activity at P2Y12 receptor assessed as inhibition of ADP-induced human platelet aggregation by washed platelet assay at 100 uM; type: functional
Sequence of P2Y purinoceptor 12 (Homo sapiens) (Q9H244 whole entry): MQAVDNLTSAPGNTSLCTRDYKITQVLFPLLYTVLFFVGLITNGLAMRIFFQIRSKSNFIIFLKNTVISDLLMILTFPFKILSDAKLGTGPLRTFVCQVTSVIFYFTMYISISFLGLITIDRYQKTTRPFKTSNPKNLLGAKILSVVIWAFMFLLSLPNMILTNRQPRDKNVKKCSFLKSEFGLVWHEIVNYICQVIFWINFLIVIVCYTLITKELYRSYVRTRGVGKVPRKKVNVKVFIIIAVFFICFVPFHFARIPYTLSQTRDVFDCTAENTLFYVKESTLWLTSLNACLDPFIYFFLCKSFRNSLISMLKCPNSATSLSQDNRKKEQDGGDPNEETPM
Summary of the method: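 Blood from healthy volunteers was anticoagulated with ACD and spun at 180g for 15 min to give PRP. Platelets were washed three times in HEPES-buffered saline, pH 7.4, with 0.2% BSA and 5 µM PGI2, then resuspended with 0.25 U/mL apyrase. The suspension held 1 mg/mL fibrinogen at 37 °C, stirred at 1000 rpm. Compound (usually 1 nM–100 µM) was added for 2 min, then ADP at EC90 (usually 1–10 µM). Optical aggregation was recorded for 8 min. IC50 came from a four-parameter logistic fit.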

O=c1ccn([C@@H]2O[C@H](COP(=O)(O)OP(=O)(O)OP(=O)(O)OP(=O)(O)OC[C@@H]3O[C@H](n4ccc(=O)[nH]c4=O)[C@@H](O)[C@H]3O)[C@@H]3OC(c4ccccc4)O[C@H]32)c(=O)[nH]1 (some centres undefined)
pEC50 (P2Y purinoceptor 2 [1]): 6.72 | Activity (P2Y purinoceptor 6): > 5% | Activity (P2Y purinoceptor 1): inactive

O=c1ccn([C@@H]2O[C@H](COP(=O)(O)OP(=O)(O)OP(=O)(O)OP(=O)(O)OC[C@@H]3O[C@H](n4ccc(=O)[nH]c4=O)[C@H]4OC(c5ccccc5)O[C@H]43)[C@H]3OC(c4ccccc4)O[C@H]32)c(=O)[nH]1 (some centres undefined)
pEC50 (P2Y purinoceptor 2 [1]): 5.51 | Activity (P2Y purinoceptor 6): inactive | Activity (P2Y purinoceptor 1): inactive

O=c1ccn([C@@H]2O[C@H](COP(=O)(O)OP(=O)(O)OP(=O)(O)OC[C@@H]3O[C@H](n4ccc(=O)[nH]c4=O)[C@H]4OC(Cc5ccccc5)O[C@H]43)[C@H]3OC(Cc4ccccc4)O[C@H]32)c(=O)[nH]1 (some centres undefined)
Activity (P2Y purinoceptor 6): inactive | Activity (P2Y purinoceptor 2 [2]): inactive | Activity (P2Y purinoceptor 1): inactive

Nc1ncnc2c1ncn2[C@@H]1O[C@H](COP(=O)(O)OP(=O)(O)OP(=O)(O)OP(=O)(O)OC[C@@H]2O[C@H](n3cnc4c(N)ncnc43)[C@H]3OC(Cc4ccccc4)O[C@H]32)[C@H]2OC(Cc3ccccc3)O[C@H]21 (some centres undefined)
Activity (P2Y purinoceptor 6): inactive | Activity (P2Y purinoceptor 2 [2]): > 5% | Activity (P2Y purinoceptor 1): inactive

Nc1ncnc2c1ncn2[C@@H]1O[C@H](COP(=O)(O)OP(=O)(O)OP(=O)(O)OP(=O)(O)OC[C@@H]2O[C@H](n3cnc4c(N)ncnc43)[C@@H](O)[C@H]2O)[C@H]2OC(Cc3ccccc3)O[C@H]21 (some centres undefined)
pEC50 (P2Y purinoceptor 2 [1]): 7.28 | Activity (P2Y purinoceptor 6): inactive | Activity (P2Y purinoceptor 1): inactive

O=C(O[C@@H]1[C@H](OC(=O)c2ccccc2)[C@@H](n2ccc(=O)[nH]c2=O)O[C@H]1COP(=O)(O)OP(=O)(O)OP(=O)(O)OP(=O)(O)OC[C@H]1O[C@@H](n2ccc(=O)[nH]c2=O)[C@H](OC(=O)c2ccccc2)[C@@H]1OC(=O)c1ccccc1)c1ccccc1
Activity (P2Y purinoceptor 6): inactive | Activity (P2Y purinoceptor 2 [2]): inactive | Activity (P2Y purinoceptor 1): inactive | inhibition [3]: 52%

O=c1ccn([C@@H]2O[C@H](COP(=O)(O)OP(=O)(O)OP(=O)(O)OP(=O)(O)OC[C@@H]3O[C@H](n4ccc(=O)[nH]c4=O)[C@@H](O)[C@H]3O)[C@H]3OC(/C=C/c4ccccc4)O[C@H]32)c(=O)[nH]1 (stereo in doubt; 24)
pEC50 (P2Y purinoceptor 2 [1]): 6.81 | Activity (P2Y purinoceptor 1): inactive

O=C(Nc1ccc(F)cc1)Nc1ccn([C@@H]2O[C@H](COP(=O)(O)OP(=O)(O)OP(=O)(O)OP(=O)(O)OC[C@@H]3O[C@H](n4ccc(=O)[nH]c4=O)[C@@H](O)[C@H]3O)[C@@H](O)[C@H]2O)c(=O)n1
pEC50 (P2Y purinoceptor 2 [1]): 5.62 | Activity (P2Y purinoceptor 1): > 5% | Activity [3]: inactive

CNc1ccccc1C(=O)O[C@H]1[C@@H](O)[C@H](n2ccc(=O)[nH]c2=O)O[C@@H]1COP(=O)(O)OP(=O)(O)OP(=O)(O)OP(=O)(O)OC[C@@H]1O[C@H](n2ccc(=O)[nH]c2=O)[C@@H](OC(=O)c2ccccc2NC)[C@H]1O
pEC50 (P2Y purinoceptor 2 [1]): 5.26 | Activity (P2Y purinoceptor 6): > 5% | Activity (P2Y purinoceptor 1): inactive

O=c1ccn([C@@H]2O[C@H](COP(=O)(O)OP(=O)(O)OP(=O)(O)OP(=O)(O)OC[C@@H]3O[C@H](n4ccc(=O)[nH]c4=O)[C@@H](O)[C@H]3O)[C@H]3OC(C#Cc4ccccc4)O[C@H]32)c(=O)[nH]1 (stereo in doubt; 26)
pEC50 (P2Y purinoceptor 2 [1]): 7.17 | Activity (P2Y purinoceptor 1): inactive

Nc1ccn([C@@H]2O[C@H](COP(=O)(O)O)[C@H]3O[C@@H](Cc4ccccc4)O[C@H]32)c(=O)n1
Activity (P2Y purinoceptor 6): inactive | Activity (P2Y purinoceptor 2 [2]): inactive | Activity (P2Y purinoceptor 1): inactive | Activity [3]: inactive

O=C(Nc1ccc(F)cc1)Nc1ccn([C@@H]2O[C@H](COP(=O)(O)OP(=O)(O)OP(=O)(O)OP(=O)(O)OC[C@@H]3O[C@H](n4ccc(=O)[nH]c4=O)[C@H]4O[C@@H](Cc5ccccc5)O[C@H]43)[C@H]3O[C@@H](Cc4ccccc4)O[C@H]32)c(=O)n1
Activity (P2Y purinoceptor 6): inactive | Activity (P2Y purinoceptor 2 [2]): inactive | Activity (P2Y purinoceptor 1): inactive

O=C(Nc1ccc(F)cc1)Nc1ccn([C@@H]2O[C@H](COP(=O)(O)OP(=O)(O)OP(=O)(O)OP(=O)(O)OC[C@@H]3O[C@H](n4ccc(=O)[nH]c4=O)[C@H]4O[C@@H](Cc5ccccc5)O[C@H]43)[C@@H](O)[C@H]2O)c(=O)n1
Activity (P2Y purinoceptor 2 [2]): inactive | Activity (P2Y purinoceptor 1): inactive

Nc1ccn([C@@H]2O[C@H](COP(=O)(O)OP(=O)(O)OP(=O)(O)OP(=O)(O)OC[C@@H]3O[C@H](n4ccc(=O)[nH]c4=O)[C@H]4OC(Cc5ccccc5)O[C@H]43)[C@@H](O)[C@H]2O)c(=O)n1 (some centres undefined)
Activity (P2Y purinoceptor 6): inactive | Activity (P2Y purinoceptor 2 [2]): inactive | Activity (P2Y purinoceptor 1): inactive | inhibition [3]: 46%

O=C(Nc1ccccc1)Nc1ncnc2c1ncn2[C@@H]1O[C@H](COP(=O)(O)OP(=O)(O)OP(=O)(O)OP(=O)(O)OC[C@@H]2O[C@H](n3cnc4c(NC(=O)Nc5ccccc5)ncnc43)[C@H]3O[C@@H](Cc4ccccc4)O[C@H]32)[C@H]2O[C@@H](Cc3ccccc3)O[C@H]21
Activity (P2Y purinoceptor 2 [2]): inactive | Activity (P2Y purinoceptor 1): inactive

CCCCCCCC1O[C@@H]2[C@H](O1)[C@@H](COP(=O)(O)OP(=O)(O)OP(=O)(O)OP(=O)(O)OC[C@@H]1O[C@H](n3ccc(=O)[nH]c3=O)[C@@H](O)[C@H]1O)O[C@H]2n1ccc(=O)[nH]c1=O (some centres undefined)
pEC50 (P2Y purinoceptor 2 [1]): 6.83 | Activity (P2Y purinoceptor 6): > 5% | Activity (P2Y purinoceptor 1): inactive

Nc1ncnc2c1ncn2[C@@H]1O[C@H](COP(=O)(O)OP(=O)(O)OP(=O)(O)O)[C@@H](O)[C@H]1O
inhibition [3]: 63%

O=C(Nc1ccc(F)cc1)Nc1ccn([C@@H]2O[C@H](COP(=O)(O)O)C(O)C2O)c(=O)n1 (single isomer, unassigned)
Activity [3]: inactive

O=C(Nc1ccccc1)Nc1ncnc2c1ncn2[C@@H]1O[C@H](COP(=O)(O)OP(=O)(O)O)[C@H]2O[C@@H](Cc3ccccc3)O[C@H]21
pEC50 (P2Y purinoceptor 2 [1]): 4.86 | Activity (P2Y purinoceptor 6): > 5% | Activity (P2Y purinoceptor 1): > 5%

O=c1ccn([C@@H]2O[C@H](COP(=O)(O)OP(=O)(O)OP(=O)(O)OP(=O)(O)OC[C@@H]3O[C@H](n4ccc(=O)[nH]c4=O)[C@H]4OC(/C=C/c5ccccc5)O[C@H]43)[C@H]3OC(/C=C/c4ccccc4)O[C@H]32)c(=O)[nH]1 (stereo in doubt; 25)
Activity (P2Y purinoceptor 6): > 5% | Activity (P2Y purinoceptor 2 [2]): inactive | Activity (P2Y purinoceptor 1): inactive

O=C(Nc1ccc(F)cc1)Nc1ccn([C@@H]2O[C@H](COP(=O)(O)OP(=O)(O)OP(=O)(O)OP(=O)(O)OC[C@@H]3O[C@H](n4ccc(=O)[nH]c4=O)[C@@H](O)[C@H]3O)[C@H]3O[C@@H](Cc4ccccc4)O[C@H]32)c(=O)n1
Activity (P2Y purinoceptor 2 [2]): > 5% | Activity (P2Y purinoceptor 1): inactive

O=C(Nc1ccc(F)cc1)Nc1ccn([C@@H]2O[C@H](COP(=O)(O)O)[C@H]3O[C@@H](Cc4ccccc4)O[C@H]32)c(=O)n1
Activity (P2Y purinoceptor 6): inactive | Activity (P2Y purinoceptor 2 [2]): inactive | Activity (P2Y purinoceptor 1): inactive

O=c1ccn([C@@H]2O[C@H](COP(=O)(O)OP(=O)(O)OP(=O)(O)OP(=O)(O)OC[C@@H]3O[C@H](n4ccc(=O)[nH]c4=O)[C@@H](O)[C@H]3O)[C@@H]3OC(Cc4ccccc4)O[C@H]32)c(=O)[nH]1 (some centres undefined)
pEC50 (P2Y purinoceptor 2 [1]): 7.03 | Activity (P2Y purinoceptor 6): > 5% | Activity (P2Y purinoceptor 1): inactive

CCCC1O[C@@H]2[C@@H](O1)[C@@H](COP(=O)(O)OP(=O)(O)OP(=O)(O)OP(=O)(O)OC[C@@H]1O[C@H](n3ccc(=O)[nH]c3=O)[C@H]3OC(CCC)O[C@H]31)O[C@H]2n1ccc(=O)[nH]c1=O (some centres undefined)
Activity (P2Y purinoceptor 6): > 5% | Activity (P2Y purinoceptor 2 [2]): > 5% | Activity (P2Y purinoceptor 1): inactive | inhibition [3]: 60%

Nc1ccn([C@@H]2O[C@H](COP(=O)(O)OP(=O)(O)OP(=O)(O)OP(=O)(O)OC[C@@H]3O[C@H](n4ccc(=O)[nH]c4=O)[C@@H](O)[C@H]3O)[C@@H](O)[C@H]2O)c(=O)n1
pEC50 (P2Y purinoceptor 2 [1]): 7.36 | Activity (P2Y purinoceptor 6): > 5% | Activity (P2Y purinoceptor 1): > 5% | Activity [3]: inactive

Nc1ccn([C@@H]2O[C@H](COP(=O)(O)OP(=O)(O)OP(=O)(O)OP(=O)(O)OC[C@@H]3O[C@H](n4ccc(=O)[nH]c4=O)[C@H]4OC(Cc5ccccc5)O[C@H]43)[C@H]3OC(Cc4ccccc4)O[C@H]32)c(=O)n1 (some centres undefined)
Activity (P2Y purinoceptor 6): inactive | Activity (P2Y purinoceptor 2 [2]): inactive | Activity (P2Y purinoceptor 1): inactive

CCCCCCCC1O[C@@H]2[C@H](O1)[C@@H](COP(=O)(O)OP(=O)(O)OP(=O)(O)OP(=O)(O)OC[C@@H]1O[C@H](n3ccc(=O)[nH]c3=O)[C@H]3OC(CCCCCCC)O[C@H]31)O[C@H]2n1ccc(=O)[nH]c1=O (some centres undefined)
Activity (P2Y purinoceptor 6): inactive | Activity (P2Y purinoceptor 1): inactive

Nc1ccn([C@@H]2O[C@H](COP(=O)(O)OP(=O)(O)OP(=O)(O)OP(=O)(O)OC[C@@H]3O[C@H](n4ccc(=O)[nH]c4=O)[C@@H](O)[C@H]3O)[C@H]3OC(Cc4ccccc4)O[C@H]32)c(=O)n1 (some centres undefined)
pEC50 (P2Y purinoceptor 2 [1]): 6.26 | Activity (P2Y purinoceptor 6): inactive | Activity (P2Y purinoceptor 1): inactive | inhibition [3]: 46%

CNc1ccccc1C(=O)O[C@H]1[C@@H](O)[C@H](COP(=O)(O)OP(=O)(O)OP(=O)(O)OP(=O)(O)OC[C@H]2O[C@@H](n3ccc(=O)[nH]c3=O)[C@H](O)[C@@H]2O)O[C@@H]1n1ccc(=O)[nH]c1=O
pEC50 (P2Y purinoceptor 2 [1]): 6.89 | Activity (P2Y purinoceptor 6): > 5% | Activity (P2Y purinoceptor 1): inactive | inhibition [3]: 46%
